Assay results taken from ChEMBL document CHEMBL4017537, “Discovery of a Potent and Specific M. tuberculosis Leucyl-tRNA Synthetase Inhibitor: (S)-3-(Aminomethyl)-4-chloro-7-(2-hydroxyethoxy)benzo[c][1,2]oxaborol-1(3H)-ol (GSK656)” (J Med Chem, 2017).

Legend:
[1] = test system: Mycobacterium tuberculosis; assay: Antimicrobial activity against Mycobacterium tuberculosis H37Rv infected in C57BL/6J mouse assessed as bacterial load in lungs at 100 mg/kg qd administered for 8 consecutive weeks starting from 6 weeks post infection measured 24 hrs post last dose (reference value: 6.4 +/- 0.3 log10CFU); assay type: functional
Outline: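 C57BL/6J mice infected intratracheally with ~10² CFU M. tuberculosis H37Rv. Dosed QD, 7 days/week, for 8 weeks starting 6 weeks post-infection; killed ≥24 h after last dose. Lung homogenates plated on 7H11/10% OADC for 21 days at 37 °C. n = 3 per dose group, 7 for controls; mean (SD); ANOVA with Dunnett's test versus 14-week untreated.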

[2] = target: T1, Leucine--tRNA ligase (Mycobacterium tuberculosis (strain ATCC 25618 / H37Rv), UniProt P9WFV1); assay: Inhibition of Mycobacterium tuberculosis H37Rv N-terminal 6His-tagged LeuRS expressed in Escherichia coli BL21(DE3) assessed as L-[14C]leucine incorporation in to Escherichia coli tRNA after 20 mins by liquid scintillation counting analysis
T1 sequence (P9WFV1 whole entry): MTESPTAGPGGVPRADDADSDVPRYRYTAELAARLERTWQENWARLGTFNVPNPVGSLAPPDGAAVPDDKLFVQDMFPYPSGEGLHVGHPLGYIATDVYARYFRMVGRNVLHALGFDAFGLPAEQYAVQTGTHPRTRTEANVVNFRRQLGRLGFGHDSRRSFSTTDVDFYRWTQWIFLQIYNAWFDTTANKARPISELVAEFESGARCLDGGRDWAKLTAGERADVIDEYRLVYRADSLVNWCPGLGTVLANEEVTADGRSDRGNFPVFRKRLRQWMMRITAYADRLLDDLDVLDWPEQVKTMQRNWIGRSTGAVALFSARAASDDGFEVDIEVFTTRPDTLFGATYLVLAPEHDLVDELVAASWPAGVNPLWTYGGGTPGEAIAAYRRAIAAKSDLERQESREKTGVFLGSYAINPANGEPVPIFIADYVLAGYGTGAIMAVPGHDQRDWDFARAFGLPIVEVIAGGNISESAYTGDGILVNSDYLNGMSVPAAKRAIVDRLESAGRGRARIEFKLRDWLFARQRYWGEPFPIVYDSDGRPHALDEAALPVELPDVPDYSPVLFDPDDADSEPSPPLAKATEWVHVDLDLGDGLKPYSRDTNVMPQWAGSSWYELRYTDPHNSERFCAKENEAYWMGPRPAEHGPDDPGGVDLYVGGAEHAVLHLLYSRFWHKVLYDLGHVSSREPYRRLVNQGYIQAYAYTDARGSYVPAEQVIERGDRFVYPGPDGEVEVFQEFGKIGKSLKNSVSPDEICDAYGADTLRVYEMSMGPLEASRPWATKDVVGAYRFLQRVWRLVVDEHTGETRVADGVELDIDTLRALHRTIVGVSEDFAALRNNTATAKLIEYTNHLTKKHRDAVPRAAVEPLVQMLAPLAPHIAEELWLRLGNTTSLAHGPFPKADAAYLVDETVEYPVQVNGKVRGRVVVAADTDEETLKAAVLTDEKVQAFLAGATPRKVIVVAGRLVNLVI
Outline: (§1)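 N-terminal His6-tagged LeuRS expressed in E. coli BL21(DE3), codon-optimized. 50 mM HEPES-KOH pH 8.0, 30 mM MgCl2, 30 mM KCl, 13 μM L-[14C]leucine, 15 μM tRNA (E. coli total; brewer's yeast for human cytoplasmic enzyme), 0.02% BSA, 1 mM DTT, 30 °C. Inhibitor preincubated 20 min, started with 4 mM ATP, TCA-quenched after 7 min, filtered, scintillation counted; four-parameter logistic IC50.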

[3] = test system: Mycobacterium tuberculosis; assay: Antimicrobial activity against Mycobacterium tuberculosis H37Rv; assay type: functional
[4] = target: T2, Leucine--tRNA ligase, cytoplasmic (Homo sapiens, UniProt Q9P2J5); assay: Inhibition of human N-terminal 6His-tagged cytoplasmic LeuRS expressed in Escherichia coli BL21(DE3) assessed as […] after 20 mins by liquid scintillation counting analysis
T2 sequence (Q9P2J5 whole entry): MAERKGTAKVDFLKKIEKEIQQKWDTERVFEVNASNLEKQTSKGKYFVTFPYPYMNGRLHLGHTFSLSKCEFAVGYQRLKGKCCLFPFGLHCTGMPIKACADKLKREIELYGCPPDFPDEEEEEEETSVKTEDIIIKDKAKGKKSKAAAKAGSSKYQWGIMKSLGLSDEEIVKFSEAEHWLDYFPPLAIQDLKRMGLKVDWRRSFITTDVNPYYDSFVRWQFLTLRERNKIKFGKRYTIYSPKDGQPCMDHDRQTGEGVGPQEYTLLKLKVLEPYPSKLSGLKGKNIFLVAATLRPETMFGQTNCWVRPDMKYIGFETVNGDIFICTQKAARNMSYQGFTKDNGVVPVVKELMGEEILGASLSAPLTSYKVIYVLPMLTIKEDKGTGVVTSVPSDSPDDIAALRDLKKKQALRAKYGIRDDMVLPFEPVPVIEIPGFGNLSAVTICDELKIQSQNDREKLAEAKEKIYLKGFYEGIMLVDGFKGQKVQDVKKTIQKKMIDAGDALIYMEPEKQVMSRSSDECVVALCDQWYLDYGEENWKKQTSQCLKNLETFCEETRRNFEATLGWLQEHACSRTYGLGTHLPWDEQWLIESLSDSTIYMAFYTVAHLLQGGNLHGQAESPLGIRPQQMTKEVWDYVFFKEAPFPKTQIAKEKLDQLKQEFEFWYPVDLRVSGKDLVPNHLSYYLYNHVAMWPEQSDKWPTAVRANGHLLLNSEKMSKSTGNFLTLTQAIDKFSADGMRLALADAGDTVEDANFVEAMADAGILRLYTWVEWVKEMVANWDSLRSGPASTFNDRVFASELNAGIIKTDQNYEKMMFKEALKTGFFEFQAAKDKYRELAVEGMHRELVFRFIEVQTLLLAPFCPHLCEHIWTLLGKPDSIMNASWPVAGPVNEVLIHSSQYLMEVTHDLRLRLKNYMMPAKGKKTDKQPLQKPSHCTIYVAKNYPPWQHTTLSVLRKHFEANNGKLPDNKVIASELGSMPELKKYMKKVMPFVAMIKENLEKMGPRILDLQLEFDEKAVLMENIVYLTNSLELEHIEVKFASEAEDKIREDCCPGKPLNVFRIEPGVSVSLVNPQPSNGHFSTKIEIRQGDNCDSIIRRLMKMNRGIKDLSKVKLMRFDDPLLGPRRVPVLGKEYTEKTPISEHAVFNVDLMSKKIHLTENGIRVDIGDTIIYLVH

[5] = test system: cytoplasmic LeuRS; assay: Selectivity index, ratio of EC50 for inhibition of cytoplasmic LeuRS in HepG2 cells assessed as reduction in protein synthesis to MIC for Mycobacterium tuberculosis H37Rv; assay type: toxicity, cell-based; settings: human, read-out: Selectivity Index
Outline: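 Ratio of HepG2 protein-synthesis EC50 to MIC against M. tuberculosis H37Rv.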

[6] = target: T3, Leucine--tRNA ligase, mitochondrial (Homo sapiens, UniProt Q15031); assay: Inhibition of human N-terminal 6His-tagged mitochondrial LeuRS expressed in Escherichia coli BL21(DE3) assessed as L-[14C]leucine incorporation in to Escherichia coli tRNA after 20 mins by liquid scintillation counting analysis; outline: as §1
T3 sequence (Q15031 whole entry): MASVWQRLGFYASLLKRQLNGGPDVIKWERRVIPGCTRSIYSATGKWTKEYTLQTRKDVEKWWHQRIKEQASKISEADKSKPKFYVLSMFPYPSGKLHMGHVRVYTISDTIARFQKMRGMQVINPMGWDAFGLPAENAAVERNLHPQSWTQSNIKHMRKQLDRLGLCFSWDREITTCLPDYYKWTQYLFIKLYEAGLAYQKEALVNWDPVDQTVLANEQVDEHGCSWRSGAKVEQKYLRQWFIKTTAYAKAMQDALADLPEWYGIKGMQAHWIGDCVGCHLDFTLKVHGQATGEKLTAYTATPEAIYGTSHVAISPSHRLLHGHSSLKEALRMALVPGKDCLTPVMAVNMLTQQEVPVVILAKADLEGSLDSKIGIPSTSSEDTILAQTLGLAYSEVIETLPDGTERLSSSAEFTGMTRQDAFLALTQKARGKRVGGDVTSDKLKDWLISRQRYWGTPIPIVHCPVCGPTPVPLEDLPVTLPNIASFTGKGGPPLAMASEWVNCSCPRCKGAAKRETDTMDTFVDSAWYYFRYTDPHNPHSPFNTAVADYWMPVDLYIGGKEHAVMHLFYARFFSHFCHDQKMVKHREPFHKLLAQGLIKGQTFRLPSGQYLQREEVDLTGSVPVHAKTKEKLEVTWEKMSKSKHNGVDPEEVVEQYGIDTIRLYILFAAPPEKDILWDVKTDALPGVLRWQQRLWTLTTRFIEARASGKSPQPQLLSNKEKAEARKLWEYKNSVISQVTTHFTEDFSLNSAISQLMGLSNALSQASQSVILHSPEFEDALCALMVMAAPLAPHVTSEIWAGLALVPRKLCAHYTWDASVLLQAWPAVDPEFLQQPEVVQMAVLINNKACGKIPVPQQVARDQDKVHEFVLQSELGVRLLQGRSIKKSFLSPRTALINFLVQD

[7] = target: T2, Leucine--tRNA ligase, cytoplasmic; assay: Inhibition of cytoplasmic LeuRS in human HepG2 cells assessed as reduction in protein synthesis preincubated for 48 hrs followed by L-[14C]leucine addition measured after 3 hrs by liquid scintillation counting analysis; assay type: cell-based
Outline: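 HepG2 cells in DMEM/10% FCS, 3000 cells/well, exposed to compound dilutions (0.5% DMSO final) for 48 h at 37 °C. Medium then replaced with fresh medium containing 0.5 μCi L-[14C]leucine and the same compound levels for 3 h. Cells trypsinised, precipitated in ice-cold 20% TCA, filtered, washed, scintillation counted; curve-fit EC50; mean of at least duplicates.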

[8] = test system: HepG2; assay: Cytotoxicity against human HepG2 cells assessed as reduction in cell viability after 48 hrs by CellTiter-Glo assay; assay type: cell-based; settings: HepG2, 48 h
Outline: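 HepG2 cells seeded at 10 000/well in EMEM with 5% FCS and 2 mM glutamine. After 24 h, ten 1:2 serial compound dilutions (0.5% DMSO final) added in duplicate for 48 h. Read-out by CellTiter-Glo luminescence per table footnote; the method text also describes resazurin fluorescence (ex 515/em 590 nm). Sigmoidal variable-slope fit.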

[9] = Volume of distribution at steady state in CD-1 mouse at 5 mg/kg, iv after 24 hrs by LC-MS/MS analysis; assay type: ADME, organism-based; settings: in vivo, read-out: Vdss
[10] = Clearance in CD-1 mouse at 5 mg/kg, iv after 24 hrs by LC-MS/MS analysis; assay type: ADME, organism-based; settings: in vivo
[11] = Half life in CD-1 mouse at 5 mg/kg, iv after 24 hrs by LC-MS/MS analysis; assay type: ADME, organism-based; settings: in vivo
[12] = AUC (0 to infinity) in CD-1 mouse at 5 mg/kg, iv after 24 hrs by LC-MS/MS analysis; assay type: ADME, organism-based; parameters: dose 5 mg/kg, route intravenous, time infinity; settings: in vivo
[13] = test system: Mus musculus; assay: Dose normalized AUC (0 to infinity) in CD-1 mouse at 5 mg/kg, iv after 24 hrs by LC-MS/MS analysis; assay type: ADME, organism-based; settings: in vivo
[14] = Cmax in CD-1 mouse at 5 mg/kg administered via oral gavage after 24 hrs by LC-MS/MS analysis; assay type: ADME, organism-based; parameters: dose 5 mg/kg, route oral; settings: in vivo
[15] = Tmax in CD-1 mouse at 5 mg/kg administered via oral gavage after 24 hrs by LC-MS/MS analysis; assay type: ADME, organism-based; settings: in vivo
[16] = AUC (0 to 24 hrs) in CD-1 mouse at 5 mg/kg administered via oral gavage by LC-MS/MS analysis; assay type: ADME, organism-based; parameters: time < 24 hr, dose 5 mg/kg, route oral; settings: in vivo
[17] = test system: Mus musculus; assay: Dose normalized AUC (0 to 24 hrs) in CD-1 mouse at 5 mg/kg administered via oral gavage by LC-MS/MS analysis; assay type: ADME, organism-based; settings: in vivo
[18] = Oral bioavailability in CD-1 mouse at 5 mg/kg administered via gavage after 24 hrs by LC-MS/MS analysis; assay type: ADME, organism-based; settings: in vivo
[19] = test system: Mycobacterium tuberculosis; assay: Antimicrobial activity against Mycobacterium tuberculosis H37Rv infected in C57BL/6J mouse assessed as 2 log reduction in bacterial load in lungs administered qd for 8 consecutive days starting on day 1 post infection measured 24 hrs post last dose; assay type: functional
[20] = test system: Mus musculus; assay: Dose normalized AUC (0 to infinity) in C57BL/6 mouse at 30 mg/kg, iv administered as single dose measured up to 24 hrs by LC-MS/MS analysis; assay type: ADME, organism-based; settings: in vivo
[21] = Cmax in C57BL/6 mouse at 30 mg/kg administered as single dose via oral gavage measured up to 24 hrs by LC-MS/MS analysis; assay type: ADME, organism-based; parameters: dose 30 mg/kg, route oral; settings: in vivo
[22] = Tmax in C57BL/6 mouse at 30 mg/kg administered as single dose via oral gavage measured up to 24 hrs by LC-MS/MS analysis; assay type: ADME, organism-based; settings: in vivo
Outline: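 C57BL/6 female mice (18−20 g) got one oral gavage dose of 30 mg/kg in 1% methylcellulose. Peripheral whole blood was sampled from 15 min to 24 h postdose, n = 3 mice per time point, and drug concentrations were measured in blood.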

[23] = AUC (0 to 24 hrs) in C57BL/6 mouse at 30 mg/kg administered as single dose via oral gavage by LC-MS/MS analysis; assay type: ADME, organism-based; parameters: time < 24 hr, dose 30 mg/kg, route oral; settings: in vivo
[24] = test system: Mus musculus; assay: Dose normalized AUC (0 to 24 hrs) in C57BL/6 mouse at 30 mg/kg administered as single dose via oral gavage by LC-MS/MS analysis; assay type: ADME, organism-based; settings: in vivo
[25] = Volume of distribution at steady state in C57BL/6 mouse at 30 mg/kg, iv administered as single dose measured up to 24 hrs by LC-MS/MS analysis; assay type: ADME, organism-based; settings: in vivo, read-out: Vdss
Outline: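 C57BL/6 female mice (18−20 g) got one intravenous dose in saline. Whole blood (15 μL) was taken by lateral tail-vein puncture from each of 3 mice at 5, 15 and 30 min and at 1, 2, 4, 8 and 24 h postdose, and drug concentrations were measured in peripheral blood.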

[26] = Oral bioavailability in C57BL/6 mouse at 30 mg/kg administered as single dose via gavage measured up to 24 hrs by LC-MS/MS analysis; assay type: ADME, organism-based; settings: in vivo
[27] = Clearance in C57BL/6 mouse at 30 mg/kg, iv administered as single dose measured up to 24 hrs by LC-MS/MS analysis; assay type: ADME, organism-based; settings: in vivo
[28] = Half life in C57BL/6 mouse at 30 mg/kg, iv administered as single dose measured up to 24 hrs by LC-MS/MS analysis; assay type: ADME, organism-based; settings: in vivo
[29] = AUC (0 to infinity) in C57BL/6 mouse at 30 mg/kg, iv administered as single dose measured up to 24 hrs by LC-MS/MS analysis; assay type: ADME, organism-based; parameters: dose 30 mg/kg, time infinity, route intravenous; settings: in vivo

Structure (SMILES): CC(=O)NC[C@H]1CN(c2ccc(N3CCOCC3)c(F)c2)C(=O)O1 [LINEZOLID]
- Activity [1]: 3.9 log10CFU

Structure (SMILES): COc1ccc(Br)c2c1B(O)O[C@@H]2CN.Cl
- IC50 [2]: 0.074 µM
- MIC [3]: 0.1 µM
- IC50 [4]: > 300 µM
- selectivity ratio [5]: 970
- IC50 [6]: > 300 µM
- EC50 [7]: 97 µM
- EC50 [8]: 74.5 µM
- Vd [9]: 2.5 L/kg
- clearance [10]: 14.2 mL/min/kg
- half-life [11]: 2.4 h
- AUC(0-inf) [12]: 5840 ng·h/mL
- AUC/dose [13]: 1.17 µg·h/mL/mg/kg
- Cmax [14]: 980 ng/mL
- Tmax [15]: 0.25 h
- AUC(0-t) at 24 h [16]: 4210 ng·h/mL
- AUC/dose [17]: 0.84 µg·h/mL
- bioavailability [18]: 72%
- ED99 [19]: 3.8 mg/kg

Structure (SMILES): Cl.NC[C@H]1OB(O)c2c3c(cc(Cl)c21)OCCO3
- AUC/dose [20]: 2.54 µg·h/mL/mg/kg
- IC50 [2]: 0.046 µM
- MIC [3]: 0.08 µM
- IC50 [4]: 96.6 µM
- selectivity ratio [5]: 1040
- EC50 [7]: 82.8 µM
- EC50 [8]: 69.5 µM
- Cmax [21]: 6210 ng/mL
- Tmax [22]: 1 h
- AUC(0-t) at 24 h [23]: 37700 ng·h/mL
- AUC/dose [24]: 1.26 µg·h/mL
- Vd [25]: 1.5 L/kg
- bioavailability [26]: 50%
- clearance [27]: 6.6 mL/min/kg
- half-life [28]: 2.9 h
- AUC(0-inf) [29]: 76300 ng·h/mL
- ED99 [19]: 70 mg/kg
